Compound activity from PubChem BioAssay.
Cneo AK release: causes C. neoformans cell lysis; 360,000 tested, 0.2% active; AID 651654; adenylate kinase release luminescence, 4 h; normalised: neutral wells 0, clomiphene wells 100; lysis activity, % at 15 µM;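 active = mean lysis activity across replicates of at least 80%, whatever share of replicates individually reach that level; inactive = mean lysis activity below 80%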
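Test system: log-phase Cryptococcus neoformans yeast cells; Quantity: yeast cell density of 5 × 10^6 cells/mL; Buffer or medium: YPD; Doses: single compound concentration per well; Timing: 4 h at 37 °C static, read 1 h later; Measured by: AK luminescence; Read-out basis: lysis from increased AK signal; Control set: Clomiphene as positive control.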
Efflux pump mplx: inhibitors of Candida antifungal efflux pumps expressed in yeast; S. cerevisiae Candida pump triplex, Nile Red efflux; inhibition, % at 10 µM; 330,000 tested, 0.44% active;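 active = plate passing quality check with inhibition over a set limit, or well fluorescence over plate mean plus 4 SD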;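 note: Nile Red retained in pooled yeast measured as flow cytometry median fluorescence; 0% = buffer negative control and 100% = Enniatin B positive control; higher means more Nile Red kept so more efflux inhibition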
Statin myotox sup: suppression of simvastatin myotoxicity; 330,000 tested, 0.78% active; C2C12 myotubes + simvastatin, ATP luminescence, 48 h; scaled: DMSO 0, geranylgeraniol control 100; rescue of ATP level, % at 7.49 µM;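 active = mean ATP rescue above about 67%, or every replicate alone reaching that limit, limit read from the data, passing the limit was not always enough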;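 note: myotubes were challenged with 10 µM simvastatin during compound exposure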
SUMO Mot1 rescue: blocks SUMOylation pathway, rescuing yeast Mot1-301 growth | growth rescue, % at 18.8 µM | AID 2716 | 320,000 tested, 1% active | S. cerevisiae Mot1-301 growth rescue, ATP luminescence, 38.5C; percent above DMSO median, 100 means doubled;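 active = every valid replicate shows activation above 250% relative to neutral control wells; inactive = the rest, any valid replicate at or below 250%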;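 note: OY570 slx delta 5 strain wells were the positive control but not used for scaling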
Yeast Mot1 SUMO: yeast SUMO pathway inhibition in dose response. shares compounds with SUMO Mot1 rescue. S. cerevisiae Mot1-301 galactose growth, ATP luminescence, 24 h; -100 = growth of slx-deleted rescue strain. growth activity, percent, % at 42 µM. 2,300 tested, under 10 active;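 active = Signal drops as the depositor expects, and the fitted half-maximal dose is no more than ten times the top valid tested dose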;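 note: more negative values mean stronger growth rescue toward the control strain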
* = called active by the depositor; . = not tested or not shown; + = active, no number. An excerpt weighted towards active compounds, which were near 1.8% of everything screened.

SMILES	Cneo AK release	Efflux pump mplx	Statin myotox sup	SUMO Mot1 rescue	Yeast Mot1 SUMO
Cc1cc(C)n2c(SCC(C)C)nnc2n1	1	0	-2	770*	-1
CSc1ccccc1-c1cnc(NC(C)=O)cn1	-1	.	-10	.	.
CC(C)(C)c1cc(CSC(=S)NC2CCS(=O)(=O)C2)c(Br)c(C(C)(C)C)c1 (centres undefined)	-3	0	9	20	.
N[C@@H](Cc1ccc(F)cc1)C(=O)O	2	.	0	.	.
O=C(O)CCC(NC(=O)c1ccc(Cl)cc1)C(=O)O (centres undefined)	.	0	.	+	0
C/C=C/C(=O)OCC(=O)Nc1nc2ccc(C)cc2s1	1	0	-2	361*	0
C=C(C)COc1ccc(-c2n[nH]c(C)c2-c2ccc(OC)cc2)c(O)c1	1	0	.	13	.
COc1cc(/C=N/NC(=O)c2cccnc2)ccc1OCC(=O)N1CCOCC1	-1	0	4	768*	0
CCc1ccc2[nH]c(C)c(CN3CCCCCC3)c(=O)c2c1	-1	0	2	-26	.
CCCc1nc2c(nnn2Cc2ccccc2F)c(=O)[nH]1	-1	0	10	386*	0
Cc1cc(/C=N/NC(=O)c2ccsc2)c(C)n1-c1cnccn1	.	0	.	555*	0
O=C(/C=C/c1ccccc1)Nc1cccc(C(=O)NC2CC2)c1	2	.	-4	.	.
C[C@@H]1CCCCO[C@@H](CN(C)Cc2ccc(C(=O)O)cc2)[C@@H](C)CN([C@H](C)CO)C(=O)c2cc(NC(=O)Nc3ccc4c(c3)OCO4)ccc2O1	55	.	.	.	.
CO[C@@H]1CN(C)C(=O)c2cc(NC(=O)C3CC3)ccc2OC[C@@H](C)N(Cc2cncnc2)C[C@H]1C	3	.	-3	.	.
CC(Oc1ccccc1)C(=O)Nc1ccccc1O (centres undefined)	.	0	50	568*	1
C/C(=N\O)c1ccco1	1	0	-15	14	.
O=c1[nH]nc(Cc2ccc(-c3ccccc3Cl)o2)c2ccccc12	0	0	.	360*	0
COc1ccccc1CNC(=O)CN(c1ccc(C)cc1)S(=O)(=O)c1c(C)n[nH]c1C	0	0	.	912*	-1
CC(C)CC(=O)/C=C/n1c(=S)oc2ccccc21	0	0	-6	24	.
CC(C)(C)NC(=O)CN(C(=O)CCC(=O)Nc1nccs1)c1ccc2c(c1)OCCO2	0	0	-3	543*	0
Cc1c(C(=O)NN)nc2ccccn12	.	0	.	-8	.
Cc1ccc(CN(C)C(=O)c2ccc3c(c2)NC(=O)CS3)o1	0	0	8	364*	0
Cc1ccc(C2=NN(CC(=O)NCc3cccs3)C(=O)CC2)cc1	.	0	10	399*	0
Nc1nc(-c2ccc(Cl)cc2)nc(-c2ccc(Cl)cc2)n1	-4	0	0	942*	0
O=C(CN1CCN(c2ccccn2)CC1)NC1CCCC1	-3	0	-1	9	.
SMILES	Cneo AK release	Efflux pump mplx	Statin myotox sup	SUMO Mot1 rescue	Yeast Mot1 SUMO
Cc1cccc(NC(=O)CN2C(=O)C(C)Oc3ccccc32)n1 (centres undefined)	.	0	1	11	.
COc1ccccc1-c1nnc(SCC(=O)NC2CCS(=O)(=O)C2)n1N (centres undefined)	4	0	7	+	0
C[C@@H]1CN([C@@H](C)CO)C(=O)Cc2cc(NS(=O)(=O)c3cn(C)cn3)ccc2O[C@@H]1CN(C)Cc1ccc(Oc2ccccc2)cc1	0	.	12	.	.
CS(=O)(=O)N1CCCC(C(=O)NCc2ccco2)C1 (centres undefined)	1	0	-5	384*	0
O=C(O)CCc1ccc(-c2cccs2)n1NC(=O)c1cccs1	3	0	3	+	0
CN1CCN(C(=O)CCN2C(=O)/C(=C\c3ccccc3F)SC2=S)CC1	2	0	14	-5	.
CN(C)c1cccc(C(=O)Nc2cc(C(F)(F)F)ccc2-n2cnc3ccccc32)c1	.	1	.	400*	0
CNC(=O)c1ccccc1S(=O)c1ccccc1COC(C)=O (centres undefined)	-1	0	5	384*	0
C[C@@H]1CN([C@@H](C)CO)C(=O)c2cc(C#Cc3ccccn3)cnc2O[C@@H]1CN(C)C(=O)c1cnccn1	-3	.	4	.	.
O=C(CN1CCN(c2ccccn2)CC1)Nc1ccc(F)cc1	-2	0	116*	1	.
Cc1ccc(S(=O)(=O)c2nc(Nc3ccccc3C#N)sc2Cl)cc1	.	0	.	-17	.
CC(=O)N1CCOc2cc(S(=O)(=O)NC(C)c3ccccc3)c(Cl)cc21 (centres undefined)	1	0	-2	-8	.
C[C@@H]1CN([C@H](C)CO)C(=O)c2cccc(NC(=O)C3CCCCC3)c2O[C@H]1CN(C)Cc1ccncc1	-1	.	14	.	.
CCOc1ccc2[nH]c(=O)c(CN(Cc3ccco3)C(CC)c3nnnn3Cc3ccccc3)cc2c1 (centres undefined)	.	0	.	+	0
CCOC(=O)N1CCN(S(=O)(=O)c2ccc(C)c(C)c2)CC1	4	0	13	388*	0
Cc1ccc(S(=O)(=O)n2cccc2C)cc1	1	0	.	688*	0
C[C@@H]1CN([C@H](C)CO)C(=O)c2cc(NC(=O)Nc3cccc4ccccc34)ccc2O[C@@H](C)CCCCO[C@H]1CN(C)C(=O)NC1CCCCC1	3	.	-8	.	.
CC1=C(C(=O)N2CCOCC2)CC(CC(=O)NCCCCc2ccccc2)C(=O)N1CCCN1CCCC1=O (centres undefined)	3	.	-2	.	.
Cc1cc(-c2nnc3sc(C4CCCCC4)nn23)n[nH]1	.	0	.	691*	0
Cc1cc([N+](=O)[O-])ccc1NC(=O)CSc1nccc(=O)[nH]1	-1	0	7	378*	0
COC(=O)CCC(=O)OC1(C)C(=O)C2=CN(CCc3c[nH]c4ccccc34)C(c3ccc(OC)cc3)=CC2=C(Br)C1=O (centres undefined)	3	0	8	419*	0
COc1ccc(C(=O)Nc2ccc(S(=O)(=O)N(C)c3ccccc3)cc2)cc1	.	0	.	35	.
Cc1c(CC(=O)O)c(=O)oc2cc(OCc3ccc(F)cc3Cl)ccc12	-1	0	2	4	.
CCOC(=O)C1(Cc2cccc(F)c2)CCN(C(=O)c2cnccn2)CC1	7	0	-10	632*	0
COc1ccc(NC(=O)c2ccc(S(=O)(=O)N(C)c3ccccc3)cc2)cn1	-9	0	-6	+	-1
SMILES	Cneo AK release	Efflux pump mplx	Statin myotox sup	SUMO Mot1 rescue	Yeast Mot1 SUMO
N#Cc1c(N)n(-c2ccccc2)c(=O)c2cc([N+](=O)[O-])ccc12	0	0	-7	-1	.
Cc1ccc(N2C(=O)C3CCCN3C2=S)cc1 (centres undefined)	3	0	6	231	.
O=C(CN1CCN(Cc2ccc(Cl)cc2)CC1)N/N=C/c1ccncc1	.	0	.	374*	0
CC1(C)NC(=O)N(CC(O)CN2C(=O)CCC2=O)C1=O (centres undefined)	-1	0	11	3	.
O=C(CSc1ncccn1)c1ccccc1Br	1	0	-8	436*	-1
CC1C(=O)CC(c2ccccc2)NC1c1ccccc1 (centres undefined)	0	0	16	789*	0
CCOc1ccc(Br)cc1S(=O)(=O)Nc1ccc(Cl)c(S(=O)(=O)N(C)C)c1	-2	-1	.	-20	.
COc1cccc(CN(C)C(=O)C2CCC(=O)N(Cc3cccc(F)c3)C2)c1 (centres undefined)	1	0	2	722*	-1
NC(=O)C1(N2CCCCC2)CCN(Cc2nc(-c3cccs3)no2)CC1	.	0	0	17	.
